Results as given in ChEMBL document CHEMBL1153712, “Design, synthesis and bioactivity of catechin/epicatechin and 2-azetidinone derived chimeric molecules” (2009).
The source made the active and inactive calls. The calls are words filed in the database; no cut-off is given here.

Legend:
Escherichia coli = test: Antibacterial activity against Escherichia coli at 1 mmol after 48 hrs by disk diffusion assay; assay type: functional
Outline: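 Disc diffusion on agar. A colony was grown in nutrient broth for 2.5 h and spread over dried plates. Sterile 6 mm paper discs carried 1 mmol of compound. Plates were held at 37 °C and read at 48 h for inhibition-zone diameter. Controls were ampicillin (standard) and a DMSO-only disc.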

[1] = target: T1, Ribonuclease pancreatic (Bos taurus) (UniProt P61823); test: Inhibition of bovine pancreatic RNase A assessed as degradation of 18s rRNA after 1 hr by agarose gel based assay
T1 sequence (whole entry): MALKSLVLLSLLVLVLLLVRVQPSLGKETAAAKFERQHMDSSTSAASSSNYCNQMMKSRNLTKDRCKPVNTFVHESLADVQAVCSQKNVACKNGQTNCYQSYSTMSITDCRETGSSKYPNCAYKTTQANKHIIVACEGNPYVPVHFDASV
Outline: (§1)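 Qualitative agarose-gel assay. RNase A was preincubated with compounds for 1 h at 37 °C. RNA substrate was then added and digested for 15 minutes. Samples were mixed with 40% sucrose and 0.25% bromophenol blue in 1× TAE and run on a 1.1% agarose gel. Degradation of 28S and 18S rRNA bands was scored.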

[2] = target: T1, Ribonuclease pancreatic (Bos taurus); test: Inhibition of bovine pancreatic RNase A assessed as degradation of 28s rRNA after 1 hr by agarose gel based assay; outline: as §1

Structure (SMILES) | Inhibition (qualitative, active/not active) [1] | inhibition [2] | Activity (Escherichia coli) | diameter of the inhibition zone (DIZ) (Escherichia coli)
COc1ccc([C@@H]2[C@H](CCN=[N+]=[N-])C(=O)N2c2ccccc2)cc1 |  |  | inactive | 
COc1ccc([C@@H]2[C@H](CCO)C(=O)N2c2ccccc2)cc1 |  |  | inactive | 
O=C1[C@@H](CCO)[C@@H](c2ccccc2)N1c1ccccc1 |  |  | inactive | 
[N-]=[N+]=NCC[C@@H]1C(=O)N(c2ccccc2)[C@@H]1c1ccccc1 |  |  | inactive | 
COc1ccc([C@@H]2[C@H](CCn3cc(CO[C@H]4Cc5c(O)cc(O)cc5O[C@@H]4c4ccc(O)c(O)c4)nn3)C(=O)N2c2ccccc2)cc1 (mixture of isomers) | Active | inactive |  | 6 mm
COc1ccc([C@@H]2[C@H](CCn3cc(CO[C@@H]4Cc5c(O)cc(O)cc5O[C@@H]4c4ccc(O)c(O)c4)nn3)C(=O)N2c2ccccc2)cc1 (mixture of isomers) | Active | inactive |  | 6 mm

Now from value to compound, other results behind:

Inhibition (qualitative, active/not active) [1] | inhibition [2] | Structure (SMILES) | Activity (Escherichia coli) | diameter of the inhibition zone (DIZ) (Escherichia coli)
inactive |  | Oc1cc(O)c2c(c1)O[C@H](c1ccc(O)c(O)c1)[C@@H](O)C2 |  | 
inactive |  | Oc1cc(O)c2c(c1)O[C@H](c1ccc(O)c(O)c1)[C@H](O)C2 |  | 
Active | inactive | O=C1[C@@H](CCn2cc(CO[C@H]3Cc4c(O)cc(O)cc4O[C@@H]3c3ccc(O)c(O)c3)nn2)[C@@H](c2ccccc2)N1c1ccccc1 (mixture of isomers) |  | 9 mm
Active | inactive | O=C1[C@@H](CCn2cc(CO[C@@H]3Cc4c(O)cc(O)cc4O[C@@H]3c3ccc(O)c(O)c3)nn2)[C@@H](c2ccccc2)N1c1ccccc1 (mixture of isomers) |  | 9 mm
